As a reminder, the IC50 is the concentration that inhibits the measured activity by half. A low value points to higher potency.

Data on 17 compounds can be found in ChEMBL document CHEMBL1124603, “Renin inhibitors. Synthesis of transition-state analogue inhibitors containing phosphorus acid derivatives at the scissile bond” (J Med Chem, 1989).

Starred links: 1 amine or outer side, 2 acyl side, 3 side chain; linkers in the order of their positions; H or OH if unused. Non-standard residues stand in square brackets, D forms with d. Residues, ends and D or L forms follow the SMILES beside them. ξ: configuration not given here. *: point of attachment. ξLeuψ(P(O)(OH)CH2)ξVal = CC(C)CC(N[*:1])P(=O)(O)CC(C(=O)[*:2])C(C)C; X1 = CC(C)CC(N[*:1])P(=O)(O)C[C@@H](C(=O)[*:2])C(C)C; X2 = CC(C)CC(N[*:1])P(=O)(O)CCC(=O)[*:2]; X3 = CC(C)CC(N[*:1])P(=O)(O)CC(=O)[*:2]; NMeH = CN[C@@H](Cc1c[nH]cn1)C(=O)O; NMeF = CN[C@@H](Cc1ccccc1)C(=O)O; ξR = N=C(N)NCCCC(N)C(=O)O; Cbz = O=C(OCc1ccccc1)*; Boc = CC(C)(C)OC(=O)*; OtBu = CC(C)(C)O* Bounds are passed on as bounds.

In the experiment the target is T1, Renin (Homo sapiens, UniProt P00797).
T1 sequence (P00797 whole entry): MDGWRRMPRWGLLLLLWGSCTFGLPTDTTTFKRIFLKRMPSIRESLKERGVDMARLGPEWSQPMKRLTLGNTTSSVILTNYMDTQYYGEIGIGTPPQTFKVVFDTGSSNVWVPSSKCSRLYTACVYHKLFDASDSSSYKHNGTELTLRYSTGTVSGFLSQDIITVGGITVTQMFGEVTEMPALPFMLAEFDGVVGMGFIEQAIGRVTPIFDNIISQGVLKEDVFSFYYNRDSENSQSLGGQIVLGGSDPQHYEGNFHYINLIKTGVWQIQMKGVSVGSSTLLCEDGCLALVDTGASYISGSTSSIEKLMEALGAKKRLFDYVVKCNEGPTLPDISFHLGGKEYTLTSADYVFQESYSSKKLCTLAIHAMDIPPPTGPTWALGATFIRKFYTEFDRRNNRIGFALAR
Nature of the experiment: In vitro inhibition against human plasma renin at pH 7.2 was determined. The format is cell-free. An outline of the steps:
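Human plasma renin activity assayed in vitro at pH 7.2 with the synthetic peptides added. IC50 is the peptide concentration that lowered plasma renin activity by 50%.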

`CC(C)CC(NC(=O)[C@H](Cc1c[nH]cn1)NC(=O)[C@H](Cc1ccccc1)NC(=O)[C@H]1CCCN1C(=O)OCc1ccccc1)P(=O)(O)O` (some centres not stated) had an IC50 of 6.4 µM.
For `CC[C@H](C)[C@H](NC(=O)CCP(=O)(O)[C@@H](CC(C)C)NC(=O)[C@H](Cc1c[nH]cn1)NC(=O)[C@H](Cc1ccccc1)NC(=O)[C@H]1CCCN1C(=O)[C@H](CCCN=C(N)N)NC(=O)[C@H](CCCN=C(N)N)NC(=O)OCc1ccccc1)C(=O)N[C@@H](Cc1c[nH]cn1)C(N)=O` the value was 10 µM; for `CC[C@H](C)[C@H](NC(=O)[C@@H](CP(=O)(O)[C@@H](CC(C)C)NC(=O)[C@H](Cc1c[nH]cn1)NC(=O)[C@H](Cc1ccccc1)NC(=O)[C@H]1CCCN1C(=O)[C@H](CCCN=C(N)N)NC(=O)[C@H](CCCN=C(N)N)NC(=O)OCc1ccccc1)C(C)C)C(=O)N[C@@H](Cc1c[nH]cn1)C(N)=O`, 0.1 µM.
`COC(=O)C(CP(=O)(O)C(CC(C)C)NC(=O)CC(O)C(CC(C)C)NC(=O)[C@H](Cc1cnc[nH]1)NC(=O)[C@H](Cc1ccccc1)NC(=O)OCc1ccccc1)C(C)C` (some centres not stated) registered an IC50 of over 30 µM.
`COC(=O)CC(O)[C@H](CC(C)C)NC(=O)[C@H](C)NC(=O)C(CP(=O)(O)C(CC(C)C)NC(=O)[C@H](Cc1c[nH]cn1)NC(=O)[C@H](Cc1ccccc1)NC(=O)[C@H]1CCCN1C(=O)OCc1ccccc1)C(C)C` (some centres not stated) displayed an IC50 of 0.9 µM.
`CC[C@H](C)[C@H](NC(=O)C(CP(=O)(O)C(CC(C)C)NC(=O)[C@H](Cc1cnc[nH]1)NC(=O)[C@H](Cc1ccccc1)NC(=O)[C@H]1CCCN1C(=O)[C@H](Cc1cnc[nH]1)NC(=O)[C@H]1CCCN1)C(C)C)C(=O)N[C@@H](Cc1cnc[nH]1)C(=O)N[C@@H](CCCCN)C(=O)O` (some centres not stated) returned an IC50 of 0.07 µM.
For `CC[C@H](C)[C@H](NC(=O)C(CP(=O)(O)C(CC(C)C)NC(=O)[C@H](Cc1cnc[nH]1)NC(=O)[C@H](Cc1ccccc1)NC(=O)[C@H]1CCCN1C(=O)OCc1ccccc1)C(C)C)C(=O)N[C@@H](Cc1cnc[nH]1)C(N)=O` (some centres not stated) the value was 0.6 µM; for `CC(C)CC(NC(=O)[C@H](Cc1cnc[nH]1)NC(=O)[C@H](Cc1ccccc1)NC(=O)[C@H]1CCCN1C(=O)OCc1ccccc1)[PH](=O)O` (some centres not stated), over 30 µM; for `CC[C@H](C)[C@H](NC(=O)C(CP(=O)(O)C(CC(C)C)NC(=O)[C@H](Cc1ccccc1)NC(=O)[C@H](Cc1ccccc1)NC(=O)OC(C)(C)C)C(C)C)C(=O)N[C@@H](Cc1cnc[nH]1)C(N)=O` (some centres not stated) (Boc-FF[ξLeuψ(P(O)(OH)CH2)ξVal]IH-NH2), 6 µM.
`CC[C@H](C)[C@H](NC(=O)C(CP(=O)(O)C(CC(C)C)NC(=O)[C@H](Cc1ccccc1)N(C)C(=O)[C@H](Cc1ccccc1)NC(=O)OC(C)(C)C)C(C)C)C(=O)N[C@@H](Cc1c[nH]cn1)C(N)=O` (some centres not stated) (Boc-F[NMeF][ξLeuψ(P(O)(OH)CH2)ξVal]IH-NH2) displayed an IC50 of over 30 µM.
The value for `CC[C@H](C)[C@H](NC(=O)C(CP(=O)(O)C(CC(C)C)NC(=O)[C@H](Cc1c[nH]cn1)N(C)C(=O)[C@H](Cc1ccccc1)NC(=O)OC(C)(C)C)C(C)C)C(=O)N[C@@H](Cc1c[nH]cn1)C(N)=O` (some centres not stated) (Boc-F[NMeH][ξLeuψ(P(O)(OH)CH2)ξVal]IH-NH2) was over 30 µM.
`CC[C@H](C)[C@H](NC(=O)[C@H](CP(=O)(O)C(CC(C)C)NC(=O)[C@H](Cc1cnc[nH]1)NC(=O)[C@H](Cc1ccccc1)NC(=O)OCc1ccccc1)C(C)C)C(=O)N[C@@H](Cc1cnc[nH]1)C(N)=O` (some centres not stated) (Cbz-FH[X1]IH-NH2): inhibition was half-maximal at 2 µM (IC50).
The value for `CC[C@H](C)[C@H](NC(=O)CCP(=O)(O)C(CC(C)C)NC(=O)[C@H](Cc1cnc[nH]1)NC(=O)[C@H](Cc1ccccc1)NC(=O)OCc1ccccc1)C(=O)N[C@@H](Cc1cnc[nH]1)C(N)=O` (some centres not stated) (Cbz-FH[X2]IH-NH2) was over 30 µM; that for `CC[C@H](C)[C@H](NC(=O)CP(=O)(O)C(CC(C)C)NC(=O)[C@H](Cc1cnc[nH]1)NC(=O)[C@H](Cc1ccccc1)NC(=O)OCc1ccccc1)C(=O)N[C@@H](Cc1cnc[nH]1)C(N)=O` (some centres not stated) (Cbz-FH[X3]IH-NH2) was over 30 µM.
For `CC[C@H](C)[C@H](NC(=O)C(CP(=O)(O)C(CC(C)C)NC(=O)[C@H](Cc1cnc[nH]1)NC(=O)[C@H](Cc1ccccc1)NC(=O)OCc1ccccc1)C(C)C)C(=O)N[C@@H](Cc1ccccc1)C(N)=O` (some centres not stated) (Cbz-FH[ξLeuψ(P(O)(OH)CH2)ξVal]IF-NH2) the value was 5 µM.
For `CC[C@H](C)[C@H](NC(=O)C(CP(=O)(O)C(CC(C)C)NC(=O)[C@H](Cc1c[nH]cn1)NC(=O)[C@H](Cc1ccccc1)NC(=O)OCc1ccccc1)C(C)C)C(=O)NC(CCCN=C(N)N)C(=O)OC(C)(C)C` (some centres not stated) (Cbz-FH[ξLeuψ(P(O)(OH)CH2)ξVal]I[ξR]-OtBu) the value was over 30 µM; for `CC[C@H](C)[C@H](NC(=O)C(CP(=O)(O)C(CC(C)C)NC(=O)[C@H](Cc1c[nH]cn1)NC(=O)[C@H](Cc1ccccc1)NC(=O)CNC(=O)OCc1ccccc1)C(C)C)C(=O)N[C@@H](Cc1c[nH]cn1)C(N)=O` (some centres not stated) (Cbz-GFH[ξLeuψ(P(O)(OH)CH2)ξVal]IH-NH2), 0.8 µM.
